According to ChEMBL document CHEMBL1142383, “Discovery of potent cholecystokinin-2 receptor antagonists: elucidation of key pharmacophore elements by X-ray crystallographic and NMR conformational analysis” (Bioorg Med Chem, 2008):

Assays:
[1] = molecular target: T1, Gastrin/cholecystokinin type B receptor (Homo sapiens, UniProt P32239); assay: Displacement of [125I]CCK8S from human CCK2R
T1 sequence (P32239 whole entry): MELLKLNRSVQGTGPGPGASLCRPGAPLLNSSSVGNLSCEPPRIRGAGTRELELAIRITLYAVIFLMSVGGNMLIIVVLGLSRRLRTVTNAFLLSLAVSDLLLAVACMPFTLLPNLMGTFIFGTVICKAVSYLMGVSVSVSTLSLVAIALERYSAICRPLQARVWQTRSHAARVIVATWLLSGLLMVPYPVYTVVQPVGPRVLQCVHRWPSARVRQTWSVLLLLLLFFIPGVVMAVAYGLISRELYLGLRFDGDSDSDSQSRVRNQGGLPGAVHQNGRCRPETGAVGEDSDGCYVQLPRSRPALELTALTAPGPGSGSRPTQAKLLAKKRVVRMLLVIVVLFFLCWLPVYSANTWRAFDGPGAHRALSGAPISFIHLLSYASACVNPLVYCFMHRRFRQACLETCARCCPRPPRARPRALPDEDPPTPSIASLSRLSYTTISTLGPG
Summary of the method: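 Radioligand competition binding at human CCK-2R against [125I]-CCK-8S. The pIC50 is the concentration displacing 50% of tracer binding, converted to pKi by the Cheng–Prusoff method.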

[2] = molecular target: T2, Cholecystokinin receptor type A (Homo sapiens, UniProt P32238); assay: Displacement of [125I]CCK8S from human CCK1R
T2 sequence (P32238 whole entry): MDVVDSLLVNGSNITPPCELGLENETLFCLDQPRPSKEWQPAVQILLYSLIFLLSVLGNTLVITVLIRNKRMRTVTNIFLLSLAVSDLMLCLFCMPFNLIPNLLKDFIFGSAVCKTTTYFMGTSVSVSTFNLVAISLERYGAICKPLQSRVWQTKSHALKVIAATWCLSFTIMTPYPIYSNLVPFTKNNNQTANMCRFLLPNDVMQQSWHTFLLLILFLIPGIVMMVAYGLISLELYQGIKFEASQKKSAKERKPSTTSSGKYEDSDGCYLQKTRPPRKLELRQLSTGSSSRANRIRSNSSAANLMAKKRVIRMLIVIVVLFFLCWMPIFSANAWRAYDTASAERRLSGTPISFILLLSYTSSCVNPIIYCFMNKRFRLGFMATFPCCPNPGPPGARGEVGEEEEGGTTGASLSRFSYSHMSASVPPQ

[3] = Metabolic stability in human liver microsome assessed as compound remaining after 30 mins; format: ADME; conditions: liver microsomes, read-out: Stability
Summary of the method: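 Incubation for 30 min with pooled human liver microsome preparations (n = 20). Stability is expressed as percent of parent remaining.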

[4] = Half life in rat at 2 umol/kg, iv; format: ADME, organism-based; conditions: in vivo
Summary of the method: (§1)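 Rat pharmacokinetics after an intravenous dose of […]. Clearance and half-life were derived from the iv dosing.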

[5] = Bioavailability in rat at 2 umol/kg, po; format: ADME, organism-based; conditions: in vivo
Summary of the method: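 Rat oral dosing at […]. Bioavailability is reported as relative fraction absorbed (%F) from the po dose.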

[6] = Clearance in rat at 2 umol/kg, iv; format: ADME, organism-based; conditions: in vivo; summary of the method: as §1

For `O=C(c1ccc(Br)cc1NS(=O)(=O)c1cccc2[nH]cnc12)N1CCCCC1`, the Ki [1] was 1.58 µM and the Ki [2] was over 10 µM.
In the case of `Cn1nnc2c(S(=O)(=O)Nc3cc(Br)ccc3C(=O)N3CCCCC3)cccc21`, the Ki [1] is reported as 2 µM and the Ki [2] is reported as over 10 µM.
`O=C(c1ccc(Br)cc1NS(=O)(=O)c1cccc2scnc12)N1CCCCC1` gave a Ki [1] of 0.0794 µM and a Ki [2] of over 10 µM.
Compound `Cn1nc2cccc(S(=O)(=O)Nc3cc(Br)ccc3C(=O)N3CCCCC3)c2n1` has a Ki [1] of 0.794 µM and a Ki [2] of over 10 µM.
With `O=C(c1ccc(Br)cc1NS(=O)(=O)c1cccc2nccnc12)N1CCCCC1` the remaining at 0.5 h [3] was 21%, the half-life [4] was 20.4 min and the Ki [2] was over 10 µM. It also gave a bioavailability [5] of 50% and a clearance [6] of 13.8 mL/min/kg.
For `O=C(NCc1ccc(Cl)cc1)c1ccc(Br)cc1NS(=O)(=O)c1cccc2nsnc12`, the Ki [1] was 0.501 µM and the Ki [2] was over 10 µM.
`O=C(c1ccc(Br)cc1NS(=O)(=O)c1ccc2ncsc2c1)N1CCCCC1` showed a Ki [1] of 3.16 µM and a Ki [2] of over 10 µM.
For `O=C(c1ccc(Br)cc1NS(=O)(=O)c1cccc2ncsc12)N1CCCCC1`, the Ki [1] was 0.794 µM and the Ki [2] was over 10 µM.
`Cc1nc2cccc(S(=O)(=O)Nc3cc(Br)ccc3C(=O)N3CCCCC3)c2s1` showed a Ki [1] of 5.01 µM and a Ki [2] of over 10 µM.
In the case of `Cn1nc2ccc(S(=O)(=O)Nc3cc(Br)ccc3C(=O)N3CCCCC3)cc2n1`, the Ki [1] is reported as over 10 µM and the Ki [2] is reported as over 10 µM.
